Values after ≈ are worked out from the molar mass of the structure shown. Active and inactive are the calls of the source. The calls are words filed in the database; no cut-off is given here. Some results are limits rather than exact numbers.

The text below walks through data of ChEMBL document CHEMBL2401679, “Synthesis and on-target antibacterial activity of novel 3-elongated arylalkoxybenzamide derivatives as inhibitors of the bacterial cell division protein FtsZ” (2013).

The subject of experiment [1] is Staphylococcus aureus. Description: Ratio of compound MIC to 3-MBA MIC for penicillin-resistant Staphylococcus aureus clinical isolate. It is filed as functional.
The test system of experiment [2] is Staphylococcus aureus. Briefly: Ratio of compound MIC to 3-MBA MIC for penicillin-susceptible Staphylococcus aureus ATCC 25923. In kind it is functional.
In experiment [3] the test system is Streptococcus pyogenes. Briefly: Antibacterial activity against penicillin-susceptible Streptococcus pyogenes after 24 hrs by broth microdilution method. In kind it is functional. An outline of the steps:
(§1)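 MIC by broth microdilution following the NCCLS standard method. Test strains were penicillin-susceptible: B. subtilis ATCC9372, S. aureus ATCC25923, S. pneumoniae ATCC49619 and Streptococcus pyogenes PS.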

Experiment [4] relates to Streptococcus pneumoniae. Briefly: Antibacterial activity against penicillin-susceptible Streptococcus pneumoniae ATCC 49619 after 24 hrs by broth microdilution method. In kind it is functional. The settings on record: ATCC 49619, 24 h. The gist of the method:
as §1

The subject of experiment [5] is Staphylococcus aureus. Description: Antibacterial activity against penicillin-resistant Staphylococcus aureus clinical isolate after 24 hrs by broth microdilution method. In kind it is functional. An outline of the steps:
(§2)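 MIC by standard broth microdilution following NCCLS recommendations. S. aureus ATCC29213 is a […] strain. The S. aureus PR strain is a penicillin-resistant clinical isolate that has not been characterized. The MIC was taken as the in vitro antibacterial activity value.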

Experiment [6] has as its system Staphylococcus aureus. Briefly: Antibacterial activity against penicillin-susceptible Staphylococcus aureus ATCC 25923 after 24 hrs by broth microdilution method. In kind it is functional. Conditions: ATCC 25923, 24 h. An outline of the steps:
as §1

In experiment [7] the test system is Staphylococcus aureus. Description: Antibacterial activity against […] Staphylococcus aureus ATCC 29213 after 24 hrs by broth microdilution method. It is filed as functional. The settings on record: ATCC 29213, 24 h. An outline of the steps:
as §2

For experiment [8], the system named is Bacillus subtilis. Description: Antibacterial activity against penicillin-susceptible Bacillus subtilis ATCC 9372 after 24 hrs by broth microdilution method. Conditions: ATCC 9372, 24 h. It is filed as functional. The gist of the method: as §1
The subject of experiment [9] is Staphylococcus aureus. Briefly: Inhibition of cell division in penicillin-susceptible Staphylococcus aureus ATCC 25923 assessed as lowest concentration required to ballooning after 5 hrs by phase-contrast light microscopy analysis. In kind it is functional. An outline of the steps:
(§3)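 Cell morphology of B. subtilis ATCC9372 or S. aureus ATCC25923 was examined by phase-contrast light microscopy. The value recorded is the lowest compound concentration at which B. subtilis filamentation or S. aureus ballooning appeared. This is taken as on-target cell division inhibition.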

Experiment [10] concerns Bacillus subtilis. Briefly: Inhibition of cell division in penicillin-susceptible Bacillus subtilis ATCC 9372 assessed as lowest concentration required to filamentation after 5 hrs by phase-contrast light microscopy analysis. In kind it is functional. An outline of the steps:
as §3

The subject of experiment [11] is Bacillus subtilis. Description: Ratio of compound MIC to 3-MBA MIC for penicillin-susceptible Bacillus subtilis ATCC 9372. It is filed as functional.
For experiment [12], the system named is Bacillus subtilis. Briefly: Ratio of compound to 3-MBA for inhibition of cell division in penicillin-susceptible Bacillus subtilis ATCC 9372. In kind it is functional.
In experiment [13] the test system is Staphylococcus aureus. Briefly: Inhibition of cell division in penicillin-susceptible Staphylococcus aureus ATCC 25923 at 2048 to 4096 ug/ml after 5 hrs by phase-contrast light microscopy analysis. In kind it is functional, organism-based.
The test system of experiment [14] is Bacillus subtilis. Briefly: Inhibition of cell division in penicillin-susceptible Bacillus subtilis ATCC 9372 at 2048 to 4096 ug/ml after 5 hrs by phase-contrast light microscopy analysis. It is filed as functional, organism-based.

Consider `NC(=O)c1cccc(OCCCCCl)c1`, for which the values for the Ratio in experiment [1] and in experiment [2] were 512 and 256, respectively. Also, the minimum inhibitory concentration (MIC) is more than 128 µg/mL in [3]; more than 128 µg/mL in [4]; 8 µg/mL (≈ 35.1 µM) in experiment [5]; 8 µg/mL (≈ 35.1 µM) in experiment [6]; 8 µg/mL (≈ 35.1 µM) in experiment [7]; 32 µg/mL (≈ 141 µM) in experiment [8]. Moreover, the INH in experiment [9] amounted to 32 µg/mL; in [10] it was 16 µg/mL.
Consider `NC(=O)c1cccc(OCCCCBr)c1`, for which the Ratio in experiment [1] came out at 512; in experiment [2] it was 256; in [11], 256. For the same molecule, the MIC in experiment [3] was more than 128 µg/mL; in [4] it was more than 128 µg/mL; in experiment [5] it was 8 µg/mL (≈ 29.4 µM); in experiment [6], 8 µg/mL (≈ 29.4 µM); in experiment [7], 8 µg/mL (≈ 29.4 µM); in experiment [8], 16 µg/mL (≈ 58.8 µM). Also, the INH in experiment [9] and in [10] was 8 µg/mL throughout.
On to `CCCCOCCCCCOc1cccc(C(N)=O)c1`, for which the Ratio in experiment [2] is recorded as 256; in experiment [11], 512. The minimal inhibitory concentration (MIC) is more than 128 µg/mL in experiment [3]; more than 128 µg/mL in experiment [4]; 8 µg/mL (≈ 28.6 µM) in experiment [5]; 8 µg/mL (≈ 28.6 µM) in experiment [6]; 4 µg/mL (≈ 14.3 µM) in experiment [7]; 8 µg/mL (≈ 28.6 µM) in [8]. The values for the INH in experiment [9] and in experiment [10] were 16 µg/mL and 8 µg/mL, respectively.
As for `NC(=O)c1cccc(OCCCCCCCl)c1`, the figures for the Ratio in experiment [11] and in experiment [12] were 256 and 128, respectively. The MIC in [3] was more than 128 µg/mL; in experiment [4] it was more than 128 µg/mL; in [5] it was 32 µg/mL (≈ 125 µM); in experiment [6], 32 µg/mL (≈ 125 µM); in experiment [7], 64 µg/mL (≈ 250 µM); in experiment [8], 16 µg/mL (≈ 62.6 µM). Also, the INH in experiment [9] stood at 32 µg/mL; in experiment [10], 4 µg/mL.
For `Cc1nc2ccccc2n1CCCCOc1cccc(C(N)=O)c1`, the inhibition result in [13] and in experiment [14] was “inactive” in each case. Also, the MIC is more than 128 µg/mL in [3]; more than 128 µg/mL in experiment [4]; more than 128 µg/mL in experiment [5]; 1020 µg/mL (≈ 3170 µM) in [6]; more than 128 µg/mL in experiment [7]; 1020 µg/mL (≈ 3170 µM) in experiment [8].
Turning to `NC(=O)c1cccc(OCCCCn2cncn2)c1`, the inhibition result in experiment [14] is “inactive”. The MIC is more than 128 µg/mL in [3]; more than 128 µg/mL in experiment [4]; more than 128 µg/mL in experiment [5]; 1020 µg/mL (≈ 3930 µM) in [6]; more than 128 µg/mL in [7]; 1020 µg/mL (≈ 3930 µM) in experiment [8]. The INH in experiment [9] was determined as 1024 µg/mL.
